What is called IC50 is the midpoint of a concentration-inhibition curve.

Experimental findings from paper PMC9063559 (RSC Advances, 2019) are described below.

Common to all, as to assay type: cell-based
The test system of series [1] is Plasmodium falciparum (NF54 strain). In words: in vitro antiplasmodial activity, chloroquine-sensitive NF54 strain. Particulars: NF54, read-out: IC50 P. falciparum (NF54 strain). Summed up:
(§1)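 Test compounds were run in vitro in parallel against P. falciparum NF54 and K1, T. cruzi Tulahuen C4 amastigotes, T. b. rhodesiense STIB 900 trypomastigotes, L. donovani MHOM-ET-67/L82 amastigotes and rat L6 skeletal myoblasts. Each IC50 is the mean of two independent assays, with individual values within a factor of 2. Selectivity index = L6 IC50 ÷ P. falciparum IC50 for the respective strain.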

Series [2] has as its system Trypanosoma brucei rhodesiense (STIB 900 strain, trypomastigotes). Kind of series: in vitro activity against Trypanosoma brucei rhodesiense. Particulars: RHODESIENSE|STIB900, read-out: IC50 T. brucei rhodesiense. The method in brief:
as §1

Series [3] concerns Leishmania donovani (MHOM-ET-67/L82, amastigotes). In words: in vitro activity against Leishmania donovani. As to conditions: read-out: IC50 L. donovani. The method in brief:
as §1

Series [4] is described as follows: cytotoxicity against mammalian host cells. As to conditions: rat, rat skeletal myoblast L6 cells. Summed up:
as §1

Consider `C[C@@H]1CC[C@H]2[C@@H](C)C(=O)O[C@@H]3O[C@@]4(C)CC[C@@H]1[C@]32OO4` [Artemisinin], for which the IC50 in series [1] was found to be 0.021 µM.
For the compound `Nc1nc(N)nc(Nc2ccc([As]3SCC(CO)S3)cc2)n1` (stereo not shown) [Melarsoprol], the IC50 in series [2] is 0.03 µM.
On to `CCCCCCCCCCCCCCCCOP(=O)([O-])OCC[N+](C)(C)C` [Miltefosine], for which the IC50 in series [3] turned out to be 1.08 µM.
`COc1cc([C@@H]2c3cc4c(cc3[C@H](O)[C@H]3COC(=O)[C@H]23)OCO4)cc(OC)c1OC` [Podophyllotoxin]: inhibition in series [4] was half-maximal at 0.0096 µM (IC50).
